These results are taken from ChEMBL document CHEMBL4393735, “Molecular modelling, synthesis, and biological evaluations of a 3,5-disubstituted isoxazole fatty acid analogue as a PPARα-selective agonist” (Bioorg Med Chem, 2019).

SMILES strings stand for the structures. Active and inactive are the calls of the source.

The subject of data set [1] is SGBS. Description: Upregulation of ACSL1 gene expression in human preadipocyte derived from Simpson-Golabi-Behmel syndrome (SGBS) patient at 25 uM measured for 12 days by qRT-PCR analysis. It counts as functional, cell-based. Put shortly: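 SGBS cells were differentiated with serum-free induction medium containing 25 μM test agent, 2 μM rosiglitazone or 0.1% DMSO from day 0. IBMX and dexamethasone were removed on day 4 and medium was renewed on day 8. RNA was taken on days 0, 4, 8 and 12 for qPCR, normalized to TBP and to day 0. At least three biological replicates in duplicate, two-way ANOVA with Bonferroni.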
On the technique in general: In qPCR the cycle at which signal appears reflects the starting amount.

The target of data set [2] is T1, Peroxisome proliferator-activated receptor alpha (Homo sapiens) (UniProt Q07869).
T1 sequence (whole entry): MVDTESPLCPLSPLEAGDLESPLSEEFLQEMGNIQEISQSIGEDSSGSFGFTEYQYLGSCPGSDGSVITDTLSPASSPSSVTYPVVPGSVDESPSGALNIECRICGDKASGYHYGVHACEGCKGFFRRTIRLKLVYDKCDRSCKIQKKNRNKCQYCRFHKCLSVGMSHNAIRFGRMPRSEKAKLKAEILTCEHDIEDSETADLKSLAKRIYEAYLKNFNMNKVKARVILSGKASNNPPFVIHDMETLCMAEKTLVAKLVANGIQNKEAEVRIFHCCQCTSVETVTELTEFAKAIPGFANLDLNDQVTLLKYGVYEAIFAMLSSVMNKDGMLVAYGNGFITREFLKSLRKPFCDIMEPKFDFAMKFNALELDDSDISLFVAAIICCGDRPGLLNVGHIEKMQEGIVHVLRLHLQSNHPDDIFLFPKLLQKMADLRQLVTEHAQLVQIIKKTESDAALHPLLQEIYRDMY
Description: Agonist activity at PPARalpha in human Huh7 cells assessed as activation of CPT1A mRNA expression at 50 uM measured after 18 hrs by qRT-PCR analysis. The class given is cell-based. In a few lines:
(§1)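 Treatment for 18 h at 50 μM (or 1 μM for the 1 μM agents), DMSO vehicle. Harvested for qPCR. mRNA normalized to TBP by the comparative threshold method, expressed relative to DMSO control. Two biological replicates run in duplicate, mean ± SEM. Primary hepatocytes came from male C57BL/6N mice aged 7–8 weeks, isolated by portal-vein perfusion and digestion, seeded on collagen I and used on day 2. HuH-7 cells were kept in DMEM with 10% FBS and ITS.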

The target of data set [3] is T1, Peroxisome proliferator-activated receptor alpha (Homo sapiens). Description: Agonist activity at PPARalpha in human Huh7 cells assessed as SREBF1 mRNA expression at 50 uM measured after 18 hrs by qRT-PCR analysis. It counts as cell-based. In a few lines: as §1
Data set [4] has as its system COS-1. Description: Cytotoxicity against African green monkey COS1 cells assessed as reduction in cell viability at 10^-4 M by XTT based assay. The note with it: chlorocebus aethiops, cos-1, 100 µM. Put shortly:
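COS-1 cells were treated across the same concentration series as the GAL4 dose-response runs. Cytotoxicity was measured as LDH released into medium (absorbance 492/750 nm) and by XTT viability assay (absorbance 450/690 nm). Results expressed relative to control.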
(Tetrazolium assays rely on reduction of a dye to a coloured formazan, in cell work by metabolically active cells.)

Data set [5] deals with T2, Oxysterols receptor LXR-beta (Homo sapiens) (UniProt P55055).
T2 sequence (whole entry): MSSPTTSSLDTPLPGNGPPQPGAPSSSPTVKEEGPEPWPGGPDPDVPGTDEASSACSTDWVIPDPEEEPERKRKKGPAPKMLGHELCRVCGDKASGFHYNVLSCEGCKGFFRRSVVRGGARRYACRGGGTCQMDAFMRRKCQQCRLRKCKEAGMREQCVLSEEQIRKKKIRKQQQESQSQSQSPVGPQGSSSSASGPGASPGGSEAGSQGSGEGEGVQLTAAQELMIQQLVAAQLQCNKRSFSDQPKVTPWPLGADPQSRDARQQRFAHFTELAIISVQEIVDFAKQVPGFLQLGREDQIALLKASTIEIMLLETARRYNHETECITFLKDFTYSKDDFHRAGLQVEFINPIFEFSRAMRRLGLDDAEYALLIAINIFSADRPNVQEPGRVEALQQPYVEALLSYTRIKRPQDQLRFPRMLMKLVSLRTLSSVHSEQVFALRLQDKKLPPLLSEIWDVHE
Description: Agonist activity at full length human GAL4-DBD fused LXRbeta LBD (155 to 461 residues) expressed in COS1 cells at 25 to 50 uM measured after 18 hrs by dual luciferase reporter gene assay. The class given is cell-based. Put shortly: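 COS-1 cells were transfected using Lipofectamine 2000 with GAL4-DBD–human NR-LBD plasmid, a 5×UAS-SV40 firefly luciferase reporter and pRL-CMV. After 6 h, cells were treated with 0, 25 or 50 μM in 0.1% DMSO (final) for 18 h. Firefly signal was normalized to Renilla, then to DMSO control and GAL4-only. Three biological replicates in quadruplicate, mean ± SEM, two-way ANOVA with Bonferroni.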
Background: Reporter assays use an easily measured gene product as a stand-in for the process of interest.

On to `CCCCCCCc1cc(CCCCCC(=O)O)no1`, for which the result in data set [1] and in data set [2] was Active. The result in data set [3] and in data set [5] was inactive. The Activity result in data set [4] is on record as “Toxic”.
